The record followed here is publication PMC3051377 (British Journal of Pharmacology, 2011).

Assay [1] concerns the target T1, M2 receptor-G-protein complex (Homo sapiens, UniProt P08172).
T1 sequence (P08172 1-466): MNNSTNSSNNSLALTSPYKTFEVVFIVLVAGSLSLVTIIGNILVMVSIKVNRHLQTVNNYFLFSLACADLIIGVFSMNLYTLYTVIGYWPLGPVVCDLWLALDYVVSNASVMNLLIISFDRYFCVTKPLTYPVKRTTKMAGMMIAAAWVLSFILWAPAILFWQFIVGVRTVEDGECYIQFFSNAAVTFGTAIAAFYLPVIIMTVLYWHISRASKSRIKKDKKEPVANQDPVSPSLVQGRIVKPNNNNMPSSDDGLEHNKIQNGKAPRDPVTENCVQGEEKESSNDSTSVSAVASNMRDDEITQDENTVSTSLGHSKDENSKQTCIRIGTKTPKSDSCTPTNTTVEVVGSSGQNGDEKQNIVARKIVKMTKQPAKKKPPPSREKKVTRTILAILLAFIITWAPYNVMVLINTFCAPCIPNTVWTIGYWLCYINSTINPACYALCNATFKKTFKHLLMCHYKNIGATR
The class given is binding. The conditions noted are these: for reduction of agonist affinity by GDP (factor of cooperativity β): Eqn 8, GDP-less membranes, 1 nM [3H]NMS.

Assay [2] deals with T2, human M2 muscarinic receptor (Homo sapiens, UniProt P08172).
T2 sequence (P08172 1-466): T1 sequence (P08172 1-466)
Put plainly: Competition of agonists with 1 nM [3H]NMS binding.

Assay [3] has as its target T1, M2 receptor-G-protein complex. The class given is binding. The conditions noted are these: for factor of cooperativity α between binding of [3H]GDP and agonist (pα): GDP-less membranes, n=3.
Assay [4] addresses T2, human M2 muscarinic receptor. Briefly: Agonist-stimulated [35S]GTPγS binding to membranes from M2 CHO cells. Format: biochemical. The settings on record: for EMAX [fold over basal]: 500 pM [35S]GTPγS, 50 µM GDP; for nH: Hill coefficient, Eqn 2.
Assay [5] concerns the target T3, Gi/o G-proteins (Homo sapiens, UniProt P08172).
T3 sequence (P08172 1-466): T1 sequence (P08172 1-466)
Briefly: biochemical. Format: biochemical, Chinese hamster.

For assay [6], the target named is T4, Gq/11 G-proteins (Homo sapiens, UniProt P08172).
T4 sequence (P08172 1-466): T1 sequence (P08172 1-466)
The class given is binding, Chinese hamster.

The target of assay [7] is T3, Gi/o G-proteins. Briefly: biochemical. Format: binding, Chinese hamster. The settings on record: for pα: cooperativity between agonist and [3H]GDP binding.
Assay [8] addresses T4, Gq/11 G-proteins. Put plainly: [35S]GTPγS binding to Gq/11 G-proteins. Format: biochemical, Chinese hamster.
Assay [9] concerns the target T5, Gs/olf G-proteins (Homo sapiens, UniProt P08172).
T5 sequence (P08172 1-466): T1 sequence (P08172 1-466)
Put plainly: biochemical. The class given is biochemical, Chinese hamster.

The target of assay [10] is T5, Gs/olf G-proteins. Put plainly: biochemical. The class given is binding, Chinese hamster. The settings on record: for pα: cooperativity between agonist and [3H]GDP binding.
The test system of assay [11] is G-proteins in GDP-less membranes of CHO-M2 cells. Briefly: Kinetics of [3H]GDP binding to GDP-less membranes. Set-up: species or system Chinese hamster. A digest of the protocol:
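GDP-less CHO-M2 membranes, 30°C. Association of 500 nM [³H]GDP was measured after 20 min pre-incubation with buffer, 10 or 100 µM agonist, or 0.1 µM antagonist. For dissociation, membranes were prelabelled with 500 nM [³H]GDP for 180 min, then chased with 50 µM GDP alone or with ligand. Slow and fast rate constants came from biphasic fits.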

Assay [12] relates to Gi/o G-proteins. Briefly: Kinetics of 500 nM [3H]GDP binding to Gi/o G-proteins. Set-up: species or system Chinese hamster.
Assay [13] deals with Gs/olf G-proteins. Briefly: Kinetics of 500 nM [3H]GDP binding to Gs/olf G-proteins. The settings on record: Control. Details: species or system Chinese hamster.
Assay [14] has as its system G-proteins in GDP-less membranes of CHO-M2 cells. Briefly: Kinetics of [35S]GTPγS binding to GDP-less membranes. Details: species or system Chinese hamster. A digest of the protocol: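 GDP-less CHO-M2 membranes, 30°C. Association of 1 nM [³⁵S]GTPγS was measured after 20 min pre-incubation with buffer or 100 µM agonist, ±50 µM GDP. For dissociation, membranes were preloaded 90 min with 1 nM [³⁵S]GTPγS ±50 µM GDP, then chased with 1 µM GTPγS alone or with agonist. Filtration on glass-fibre filters, scintillation counting. Three experiments in quadruplicate; exponential association/dissociation fits.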

Assay [15] has the same test system. Put plainly: Equilibrium [3H]GDP binding to GDP-less membranes. Set-up: species or system Chinese hamster. The method in brief: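 GDP-less membranes from CHO-M2 cells were made by treatment with 1 M ammonium sulphate for 3 h at 4°C, then renatured 1 h in 20% glycerol. Incubation was 5 h at 30°C in 100 mM NaCl, 20 mM Na-HEPES, 10 mM MgCl₂ (pH 7.4) with 1 mM DTT. Assays were homologous competition at 1 or 5 µM [³H]GDP, plus saturation. Non-specific binding was taken with 50 µM GDP. Three experiments, quadruplicate; Hill-equation fits.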

[16] abbreviates: Control (crude membranes), fraction of receptors in low-affinity state.
Where [17] appears, read: 1 nM [35S]GTPγS, GDP-less membranes, no GDP, no ligand.
Where [18] appears, read: NMS (100 nM), presence of 50 µM GDP.

Read-outs that look alike come from different tables or passages of the source.

On to `C[N+](C)(C)Cc1ccco1` [Furmethide], for which, in assay [1], the “reduction of agonist affinity by GDP (factor of cooperativity β)” value is reported as 250 fold. The pKi in assay [2] (+1 µM GTPγS, monophasic) is reported as 4.76 ± 0.05; in [2] (+50 µM GDP, monophasic), 4.77 ± 0.05. Moreover, the pKi high in assay [2] (Control (crude membranes)) stood at 7.12 ± 0.09; in assay [2] (GDP-less membranes), 7.77 ± 0.08. Further, the pKi low was determined as 4.78 ± 0.08 in assay [2] (Control (crude membranes)) and 4.87 ± 0.09 in [2] (GDP-less membranes). Besides, the “flow[%]” value in assay [2] (setting [16]) was 50 ± 9%; in assay [2] (GDP-less membranes), 9.6 ± 3.8 %. The “factor of cooperativity α between binding of [3H]GDP and agonist (pα)” value in assay [3] (10 µM [3H]GDP) is recorded as −2.4 ± 0.3. Also, the “maximal increase of [35S]GTPγS binding (Emax)” value in [4] was determined as 3.1 fold increase. In addition, the “EMAX [fold over basal]” value in assay [4] is 3.12 ± 0.08 fold over basal. The compound also returned a nH in assay [4] of 0.82 ± 0.05. Also, the EC50 in [4] (read-out: half-effective concentrations (EC50), stimulation of [35S]GTPγS binding) is 7000 nM. Moreover, the EMAX was 2.95 ± 0.09 fold increase over basal binding on Gi/o G-proteins [5] (Gi/o), 1.20 ± 0.01 fold increase over basal binding at Gq/11 G-proteins [8] (Gq/11) and 1.70 ± 0.02 fold increase over basal binding on Gs/olf G-proteins [9] (Gs/olf). The pEC50 at Gi/o G-proteins [5] (Gi/o) was determined as 5.34 ± 0.10; on Gq/11 G-proteins [8] (Gq/11), 4.72 ± 0.06; on Gs/olf G-proteins [9] (Gs/olf), 4.76 ± 0.03. The pα is listed as −0.32 ± 0.05 on Gq/11 G-proteins [6] (Gq/11, cooperativity between agonist and [3H]GDP binding); −2.4 ± 0.2 at Gi/o G-proteins [7] (Gi/o); −1.0 ± 0.1 on Gs/olf G-proteins [10] (Gs/olf). Also, the pKA at Gq/11 G-proteins [6] (Gq/11, equilibrium dissociation constant of agonist, Eqn 7) was determined as 7.17 ± 0.06; on Gi/o G-proteins [7] (Gi/o, equilibrium dissociation constant of agonist, Eqn 7), 7.13 ± 0.05; at Gs/olf G-proteins [10] (Gs/olf, equilibrium dissociation constant of agonist, Eqn 7) it was 7.10 ± 0.05.
As for `Nc1nc2c(ncn2[C@@H]2O[C@H](COP(=O)(O)OP(=O)(O)O)[C@@H](O)[C@H]2O)c(=O)[nH]1` [GDP, guanosine diphosphate], in assay [11] (500 nM [3H]GDP, no ligand), the koff fast amounted to 0.00122 s⁻¹ and the “sites with koff slow” value was 40%. The “factor of cooperativity α between [3H]NMS and GDP” value in assay [1] (GDP-less membranes) is 1. Besides, the “effect of GDP on [3H]NMS binding” value in assay [1] (absence of agonist) is reported as “no effect”. Moreover, in assay [3] (Eqn 7, all four agonists, mean ± SD, n=12), the “equilibrium dissociation constant for [3H]GDP (pKA)” value is recorded as 5.51 ± 0.05. In the assay with Gi/o G-proteins [12] (Control), this compound had a Beq1 of 2.1 ± 0.2 fmol·µg^−1 protein, a Beq2 of 1.1 ± 0.1 fmol·µg^−1 protein, a f2 of 37 ± 5% and a koff1 of 0.00583 ± 0.0005 s⁻¹. The same compound had a koff2 in the assay with Gi/o G-proteins [12] (Control) of 0.000667 ± 6.7e-05 s⁻¹. Besides, the “Beq, mono-exponential fit” value in the assay on Gi/o G-proteins [12] (control conditions (absence of carbachol), n=3) worked out at 2.8 ± 0.3 fmol·µg·prot^−1. In the assay on Gs/olf G-proteins [13], this compound yielded a Beq of 0.81 ± 0.04 fmol·µg^−1 protein and a koff of 0.00112 ± 0.00012 s⁻¹. Besides, in assay [14] (GDP-less membranes, 50 µM GDP), the “Beq of [35S]GTPγS” value is reported as 1.21 ± 0.12 fmol·µg^−1protein. For the same compound, in assay [14] (addition of 50 µM GDP), the “decrease of equilibrium binding of [35S]GTPγS” value came to 4.7 fold, the “effect on rate of dissociation of [35S]GTPγS” value was “did not change” and the “slowing of rate of association of [35S]GTPγS” value was determined as 3.2 fold. For the same compound, in assay [15] (read-out: IC50, homologous competition, 1 µM [3H]GDP), the IC50 was determined as 4480 nM. For the same compound, in [15] (read-out: IC50, homologous competition, 5 µM [3H]GDP), the IC50 came to 8550 nM. The Kd in assay [15] (read-out: KD for [3H]GDP from homologous competition) is 3490 nM. Also, the Kd in assay [15] (read-out: KD, saturation binding, 0.3 to 10 µM [3H]GDP) came out at 3470 ± 30 nM.
Consider `Nc1nc2c(ncn2[C@@H]2O[C@H](COP(=O)(O)OP(=O)(O)OP(O)(O)=S)[C@@H](O)[C@H]2O)c(=O)[nH]1` [GTPγS, guanosine-5′-γ−thiotriphosphate], for which, in [14] (setting [17]), the Beq is reported as 5.66 ± 0.22 fmol·µg^−1protein and the koff stood at 9e-05 ± 3.61e-06 s⁻¹.
Consider `C[N+]1(C)[C@@H]2C[C@@H](OC(=O)[C@H](CO)c3ccccc3)C[C@H]1[C@@H]1O[C@@H]12` [NMS, N-methylscopolamine], for which the “effect on GDP dissociation” value in [11] (100 nM NMS (Figure 4 right)) is given as “only slightly slows down”. For the same compound, the “effect on [3H]GDP binding” value in [3] (10 µM [3H]GDP, increasing ligand concentration) is on record as “did not affect”. The “cooperativity between NMS and GDP” value in assay [3] (Figures 6 and 7) is on record as “neutral”. The “behaviour in [35S]GTPγS binding” value in [4] (Figures 1 and 8) was “inverse agonist”. In addition, the “Beq of [35S]GTPγS” value in assay [14] (GDP-less membranes, 50 µM GDP +100 nM NMS) amounted to 1.20 ± 0.11 fmol·µg^−1protein. For the same compound, in [14] (setting [18]), the “effect on dissociation kinetics of [35S]GTPγS” value is listed as “did not change” and the “slowing of association of [35S]GTPγS” value worked out at 25%.
For `O=C1CCCN1CC#CCN1CCCC1` [Oxotremorine], the “reduction of agonist affinity by GDP (factor of cooperativity β)” value in assay [1] worked out at 60 fold. Also, the figures for the “flow[%]” value in assay [2] (setting [16]) and in assay [2] (GDP-less membranes) were 66 ± 8% and 13 ± 4 %, respectively. The “change of high-affinity KI in GDP-less membranes vs control” value in [2] (GDP-less vs control membranes) is given as “not changed”. Moreover, the Ki in [2] (pKi high, Control (crude membranes)) is 11.7 nM; in assay [2] (pKi high, GDP-less membranes) it was 11.2 nM; in [2] (pKi, +1 µM GTPγS, monophasic), 550 nM; in assay [2] (pKi, +50 µM GDP, monophasic), 417 nM. For the same compound, the “factor of cooperativity α between binding of [3H]GDP and agonist (pα)” value in assay [3] (10 µM [3H]GDP) is listed as −1.8 ± 0.1. For the same compound, the results for the EC50 (in [4]; on Gi/o G-proteins [5]; on Gs/olf G-proteins [9]) were 1020 nM, 933 nM and 7410 nM, respectively. For the same compound, the “maximal increase of [35S]GTPγS binding (Emax)” value in assay [4] is on record as 2.8 fold increase. Besides, the “EMAX [fold over basal]” value in [4] is 2.78 ± 0.06 fold over basal. Also, the nH in [4] stood at 0.92 ± 0.03. In addition, the results for the EMAX at Gi/o G-proteins [5] (Gi/o) and on Gs/olf G-proteins [9] (Gs/olf) were 2.72 ± 0.05 fold increase over basal binding and 1.53 ± 0.01 fold increase over basal binding, respectively. For the same compound, the “effect on [3H]GDP equilibrium binding” value at Gq/11 G-proteins [6] (Gq/11, 10 µM [3H]GDP) was “no effect”. Further, the Kd on Gi/o G-proteins [7] was 11.7 nM; on Gs/olf G-proteins [10] it was 10.7 nM. The pα is −2.1 ± 0.2 on Gi/o G-proteins [7] (Gi/o) and −0.78 ± 0.08 on Gs/olf G-proteins [10] (Gs/olf). The “stimulation of [35S]GTPγS binding” value at Gq/11 G-proteins [8] (Gq/11, text) is given as “no stimulation”.
